In ChEMBL document CHEMBL1145138, “Design and synthesis of 4-azaindoles as inhibitors of p38 MAP kinase” (J Med Chem, 2003):

Legend:
[1] = molecular target: Mitogen-activated protein kinase 14 (Homo sapiens, UniProt Q16539); assay: In vitro inhibitory concentration against Mitogen-activated protein kinase p38 alpha
[2] = molecular target: Mitogen-activated protein kinase 14 (Rattus norvegicus) (UniProt P70618); assay: In vivo percent inhibition of LPS stimulated TNF alpha synthesis in rat at a concentration of 30 mg/kg; type: functional, organism-based; parameters: dose 30 mg/kg
How it was run: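 Female Wistar/Han rats, 8 per group, were dosed orally at −30 min with compound in CMC vehicle (0.9% NaCl, 0.5% Na-CMC, 0.4% polysorbate 80, 0.9% benzyl alcohol) or with vehicle alone. LPS 50 μg/kg was given ip at 0 h. At 1.5 h, blood was taken by cardiocentesis after CO₂ euthanasia, and serum TNFα was measured by ELISA against vehicle controls.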

[3] = molecular target: Mitogen-activated protein kinase 14 (Rattus norvegicus) (UniProt P70618); assay: In vivo percent inhibition of LPS stimulated TNF alpha synthesis in rat at a concentration of 10 mg/kg

Chain of Mitogen-activated protein kinase 14 (Rattus norvegicus) (P70618 whole entry): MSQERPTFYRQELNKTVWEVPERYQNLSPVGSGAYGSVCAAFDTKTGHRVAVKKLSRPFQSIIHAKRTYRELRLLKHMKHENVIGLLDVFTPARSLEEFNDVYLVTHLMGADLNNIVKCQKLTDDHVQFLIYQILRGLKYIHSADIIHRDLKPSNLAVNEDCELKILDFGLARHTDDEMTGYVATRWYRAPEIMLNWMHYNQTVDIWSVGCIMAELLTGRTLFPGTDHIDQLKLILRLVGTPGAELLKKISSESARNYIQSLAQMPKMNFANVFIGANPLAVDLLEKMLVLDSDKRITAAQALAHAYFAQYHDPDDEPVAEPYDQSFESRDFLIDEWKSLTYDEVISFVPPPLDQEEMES
Chain of Mitogen-activated protein kinase 14 (Q16539 whole entry): as the sequence (P70618 whole entry) above, with V17I, H48L, A263T, E321D, F332L counted along it

Row | Compound | IC50 [1] [nM] | inhibition [2] [%] | inhibition [3] [%]
1 | Fc1ccc(-c2c(-c3ccncc3)[nH]c3ccncc23)cc1 | 3100 |  | 
2 | OCCn1c(-c2ccncc2)c(-c2ccc(F)cc2)c2ncccc21 | 172 |  | 
3 | Fc1ccc(-c2c(-c3ccncc3)[nH]c3cncnc23)cc1 | 895 | 26 | 
4 | Fc1ccc(-c2c(-c3ccncc3)n(CCN3CCCCC3)c3cccnc23)cc1 | 1970 | 75 | 
5 | COCCn1c(-c2ccncc2)c(-c2ccc(F)cc2)c2ncccc21 | 21 |  | 
6 | Fc1ccc(-c2c(-c3ccncc3)n(CCN3CCOCC3)c3cccnc23)cc1 | 185 | 79 | 
7 | Fc1ccc(-c2c(-c3ccncc3)oc3cccnc23)cc1 |  | 44 | 
8 | CCC(O)CNc1cc(-c2[nH]c3cccnc3c2-c2ccc(F)cc2)ccn1 (stereo unspecified) | 3 |  | 85
9 | OCCCCNc1cc(-c2[nH]c3cccnc3c2-c2ccc(F)cc2)ccn1 | 5 | 69 | 
10 | Fc1ccc(-c2c(-c3ccncc3)[nH]c3nccnc23)cc1 | 53 | 98 | 
